# Screening data (PubChem BioAssay)
# Compounds with a hit are over-represented: about 2.2% of the library has one in this group of screens.
# HCV NS3 hel inh: HCV NS3 helicase inhibition. NS3 helicase DNA unwinding, Cy5 molecular beacon fluorescence. AID 1800. inhibition, % at 10.9 µM. 290,000 compounds, 0.56% hits;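 active = inhibition above the mean of all tested compounds plus 3 SD, set per campaign, cut at about 35% in these data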;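 note: 0% = DMSO wells and 100% = thioflavine S control wells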
#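 Assay system: hepatitis C virus NS3 helicase domain fragment enzyme. Also added: annealed dual-labelled DNA beacon duplex, ATP-started. Timing: 1 h reaction at 25 °C, ATP-initiated. Technique: Cy5 fluorescence at 0 and 60 min, beacon hairpin quenching. Evaluation: % inhibition of unwinding. Replication: one well per compound.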
# GPR7 antagonist: blocks human GPR7 receptor signaling; P48145; GPR7-expressing cells, fluorescence antagonist assay; inhibition, % at 4.4 µM; 290,000 compounds, 1.1% hits; in the data active = inhibition above about 16%, passing the limit was not always enough;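 note: cells stimulated with the agonist NPW; 0% = agonist with vehicle and 100% = vehicle without agonist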
# DNA FID counter: counter-screen for HCV NS3 helicase inhibitors: DNA intercalator displacement. DNA fluorescent intercalator displacement, fluorescence. inhibition, % at 7.9 µM. 290,000 compounds, 0.17% hits; in the data active = inhibition above about 37%;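 note: 0% = vehicle and 100% = reference compound; higher means more ethidium bromide displaced from hairpin DNA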
# HCV core dimer: blocks dimerization of HCV core protein; TR-FRET GST/Flag-core106 dimerization, 1536-well; inhibition, % at 5 µM; 300,000 compounds, 0.33% hits;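 active = inhibition above the mean of all tested compounds plus 3 SD, set per screening campaign, cut at about 45% in these data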
#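 test system = GST/Flag-tagged HCV core106 proteins | probe or stimulus = Eu donor and XL665 acceptor anti-tag antibodies | times = compound-protein-antibody incubation 4 h at 22.5 °C | signal = TR-FRET, excitation 340 nm, emission 617 and 671 nm | measure = percent inhibition of core106 dimerization signal | controls = wells lacking GST-core106 and wells with excess unlabelled core106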
# DAGLB inhibitor: diacylglycerol lipase beta (human) inhibition; Q8NCG7; HEK293T DAGLB membrane lysate, EnzChek fluorogenic substrate; inhibition, % at 5.17 µM; 340,000 compounds, 0.059% hits; AID 504411; in the data active = inhibition above about 34%;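 note: 0% = enzyme with vehicle and 100% = wells lacking enzyme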
# Target sequence (Q8NCG7 whole entry, looked up): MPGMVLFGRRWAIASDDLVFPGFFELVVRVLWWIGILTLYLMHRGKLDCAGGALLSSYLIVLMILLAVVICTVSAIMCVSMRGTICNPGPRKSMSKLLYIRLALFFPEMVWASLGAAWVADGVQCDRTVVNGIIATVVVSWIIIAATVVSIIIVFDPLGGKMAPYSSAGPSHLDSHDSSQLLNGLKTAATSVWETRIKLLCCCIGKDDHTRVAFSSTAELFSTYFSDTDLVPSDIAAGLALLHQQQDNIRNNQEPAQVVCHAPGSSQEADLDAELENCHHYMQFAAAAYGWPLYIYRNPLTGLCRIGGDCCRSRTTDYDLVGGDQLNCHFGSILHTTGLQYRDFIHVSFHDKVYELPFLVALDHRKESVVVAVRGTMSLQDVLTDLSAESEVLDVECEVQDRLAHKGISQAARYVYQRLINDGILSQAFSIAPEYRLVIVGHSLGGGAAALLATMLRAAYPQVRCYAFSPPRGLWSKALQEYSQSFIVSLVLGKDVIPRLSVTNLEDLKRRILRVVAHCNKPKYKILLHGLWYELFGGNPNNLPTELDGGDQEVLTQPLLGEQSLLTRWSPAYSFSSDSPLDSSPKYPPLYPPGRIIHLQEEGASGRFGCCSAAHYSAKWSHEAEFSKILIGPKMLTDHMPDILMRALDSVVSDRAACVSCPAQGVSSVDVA
# GRK2 aptamer HTS: inhibitors of human GRK2 displacing RNA aptamer; inhibition of aptamer binding, % at 10 µM; P25098; bead flow cytometry, FAM-aptamer displacement from GRK2; 330,000 compounds, 0.59% hits;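 active = inhibition of aptamer binding above 40%, roughly 3 SD of noise, on plates passing a quality check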;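 note: median bead fluorescence of bound FAM aptamer so fluorescent compounds give negative values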
# Numbers without * were called inactive; . = no result given.
SMILES,HCV NS3 hel inh,GPR7 antagonist,DNA FID counter,HCV core dimer,DAGLB inhibitor,GRK2 aptamer HTS
COc1cccc(C#CC2=CC(=O)C[C@H](c3ccc(F)cc3)C2)c1,.,.,.,.,-23,.
O=C(Nc1ccc2nc(-c3ccco3)c(-c3ccco3)nc2c1)N1CCCCCC1,49*,-8,-18,75*,.,52*
Cc1cccc(C)c1NC(=O)CSc1nc(C)c(CC(=O)c2ccc(Br)cc2)c(C)c1C#N,4,-10,-4,70*,0,0
CC(=O)Nc1ccccc1C(=O)C(=O)Nc1ccccc1,3,-2,1,-11,0,4
O=C(Nc1ccc(S(=O)(=O)Nc2ccccc2)cc1)c1ccc(CN2CCOCC2)cc1,-26,50*,13,-1,0,0
N#Cc1ccsc1NC(=O)CSc1ncn[nH]1,5,-7,0,-2,-3,1
O=C(CSc1cccc(C(F)(F)F)c1)NC(=O)NCc1ccco1,12,0,-11,51*,2,0
Nc1ncnc2oc(-c3ccco3)c(-c3ccco3)c12,22,-10,2,73*,-2,22
COc1ccc(NC(=O)/C(=C\c2ccco2)NC(=O)c2ccco2)cc1,4,-2,1,10,-1,2
CN(C)c1ncnc2c1C(c1ccccc1)C(C)(C)O2 (stereo unspecified),.,.,.,.,-2,.
CCOC(=O)C1=C(C)N=c2s/c(=C/c3ccco3)c(=O)n2C1c1cccc(OC)c1 (stereo unspecified),36,6,-25,48*,.,1
Cc1nn(-c2ccccc2)c2nc(C(Cl)(Cl)Cl)[nH]c(=O)c12,13,-2,-7,7,12,0
CCCCCOC(=O)Nc1nnc(CCCCC)s1,-6,19*,-15,-3,-5,0
N#C[C@@H]1[C@@H]2C(=O)N(c3ccc4c(c3)OCCO4)C(=O)[C@@H]2C2c3ccccc3C=CN21 (stereo partly specified),18,-14,-15,52*,.,4
O=C(/C=C/c1ccccc1)Nc1nnc(-c2ccco2)o1,4,-7,-1,9,0,1
CCOC(=O)c1ccc(NC(=O)CNNC(=O)COc2ccccc2C)cc1,.,.,.,.,-6,1
O=[N+]([O-])c1cc(/C=N\O)ccc1Oc1ccc(F)cc1,-2,16*,12,-5,-3,0
COc1ccc(CCNc2ncnc3c2oc2ccccc23)cc1OC,-15,37*,-25,-2,-3,0
COc1cc(/C=N/NC(=S)Nc2cccc(Cl)c2C)ccc1OCC(=O)N1CC(C)OC(C)C1 (stereo unspecified),-4,-4,-37,-5,1,0
COc1ccc(N(CC(=O)N/N=C/c2ccc(-c3ccc([N+](=O)[O-])cc3)o2)S(=O)(=O)c2ccc(C)cc2)cc1Cl,-2,-6,0,63*,4,9
O=S(=O)(c1ccccc1)C(Br)S(=O)(=O)c1ccccc1,.,.,.,.,-4,.
COc1ccc(CN(C)C(=O)c2ccc(NC(=O)CC3SC(N4CCCC4)=NC3=O)cc2)c(OC)c1OC (stereo unspecified),.,.,.,-7,2,0
C=CCNC(=O)CN1C(=O)CSc2ccc(S(=O)(=O)N3CCOCC3)cc21,.,.,.,.,-1,.
C=C(C)C(=O)Nc1cccc(C2=NOC3(C2)C[C@H](C(N)=O)N(C(=O)c2ccccc2C(=O)c2ccccc2)C3)c1 (stereo partly specified),.,.,.,-176,-1,91*
O=C(Oc1ccc(C(=S)N2CCOCC2)cc1)c1ccc(Br)cc1,-1,0,0,-5,-3,0
SMILES,HCV NS3 hel inh,GPR7 antagonist,DNA FID counter,HCV core dimer,DAGLB inhibitor,GRK2 aptamer HTS
Cc1nc(C)c(-c2ccn(S(=O)(=O)c3ccc(Cl)cc3)n2)o1,13,19*,-28,0,-4,2
N#CC1=C2SCC(O)(c3ccccc3)N2C(=O)CC1c1ccccc1 (stereo unspecified),1,17*,-14,10,2,3
Oc1c(N=Nc2ccccn2)ccc2ccccc12,-4,-7,5,-53,40*,6
CC1=C/C(=C\c2ccc(Br)o2)C(=O)O1,8,-3,1,12,-1,96*
Clc1ccc(C2=CC(c3ccco3)n3ncnc3N2)cc1 (stereo unspecified),6,22,-6,-2,-54,4
CC[n+]1ccc(/C=C/c2ccc(N(C)C)cc2)c2ccccc21,1,11,57*,.,16,.
Cc1cc2c(c(=O)n1CCN(C)C)C(c1ccc(Cl)cc1)C(C#N)=C(N)O2 (stereo unspecified),-2,-12,1,-3,-2,0
CCOP(=O)(OCC)C(NC(=O)C(F)(F)F)c1ccccc1 (stereo unspecified),1,-9,0,-8,-1,64*
O=C(COC(=O)c1ccc(O)cc1)c1ccc(S(=O)(=O)N2CCCCC2)cc1,.,.,.,.,3,2
COc1ccccc1C(=O)Nc1ccc(N2CCCCC2)cc1,12,4,-14,-10,3,0
O=C(Nc1ccc2c(c1)CN(Cc1ccc(CO)o1)CC2)c1ccc(C(F)(F)F)cc1,30,7,-26,58*,0,0
Cc1cc(C(=O)O)ccc1N=Cc1c(O)ccc2ccccc12,15,-9,0,14,3,1
COCCCNC(=O)c1ccc2c(=O)n(CC3CCCO3)c(=S)[nH]c2c1 (stereo unspecified),-1,2,-16,-1,-1,2
CC(=O)c1ccc(N2CCN(c3ncc(C(F)(F)F)cc3Cl)CC2)cc1,6,9,-7,7,-7,0
Cc1cccc2c1-c1sc(C(=O)Nc3nccs3)cc1CO2,25,-7,-7,-9,-6,1
COc1cc(OC)cc(C(=O)N[C@H](C(=O)OCC(=O)Nc2cccc(F)c2)C(C)C)c1,-26,21*,-13,8,-6,1
Cc1csc(=O)n1CCC(=O)OCC(=O)NNC(=O)c1ccc(Cl)cc1,.,.,.,.,0,.
COc1ccc(C(O)Cn2c(=N)n(CCCN(C)C)c3ccccc32)cc1 (stereo unspecified),-6,-5,38*,-4,-2,0
Cc1cc(C)n(CC(=O)Nc2ccc3c(c2)OCO3)c(=O)c1C#N,.,.,.,-4,0,0
O=C(O)c1nn(CC(=O)N(C2CCCCC2)C2CCCCC2)c(=O)c2ccccc12,1,-2,2,15,-1,4
N#Cc1sc2nc(-c3ccccc3)cc(-c3ccco3)c2c1N,34,-6,-4,49*,9,2
COc1ccc(C(=O)C(=NN)c2ccccc2)cc1,.,.,.,.,-6,.
COCc1cc(=O)n2[nH]c(-c3ccco3)cc2n1,-7,-6,-2,2,0,0
N#Cc1c(NC(=O)CCn2cnc3ccccc3c2=O)oc(-c2ccccc2)c1-c1ccccc1,5,18*,-9,25,-4,2
COc1ccc(CC(=O)Nc2ccc(C(C)=O)cc2)cc1,21,25*,-10,18,2,1
